Experimental findings from article PMC8463269 (Acta Pharmaceutica Sinica. B, 2021) are described below.

For orientation: pKd means −log10 of the Kd, conventionally taken in molar units. Low readings indicate a large Kd, high ones a small Kd. What is called kon is a measure of how fast the partners come together. A lower kon goes with slow association. As a reminder, the pIC50 is −log10 of the IC50, conventionally taken in molar units. A word on the koff: it is the first-order rate constant of dissociation.

Data set [1] in a line: Circular dichroism spectroscopy, α-helicity. The format is physicochemical. The conditions noted are these: CD, 0.3 mg/mL in 1×PBS pH 7.4, 25 °C, 190–260 nm, average of three readings. In a few lines: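 Spectra were taken in a 1.0 mm path quartz cell with 1 nm bandwidth, 50 nm/min scan speed and 1 s response time. Peptide was also run in PBS with 50% trifluoroethanol. Spectra were converted to mean residue ellipticity (deg·cm²/dmol) versus wavelength.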

Another data set concerns the target KRAS^G12C protein (Homo sapiens, UniProt P01116, G12C). In words: Bio-Layer Interferometry. In kind it is binding. Put shortly:
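The biotinylated protein was captured on SSA sensors in an Octet RED 96. Test peptides were run at various concentrations, and KD was calculated from the binding kinetics.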
(Biolayer interferometry detects binding as a change in optical thickness at a sensor tip.)

Data set [2] relates to H358 cells. The experiment in a line: Cell viability, CCK8 assay. In kind it is cell-based. The conditions noted are these: read-out: IC50, H358 cell viability, n = 3. In a few lines: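 H358 cells in RPMI-1640 with 10% FBS were plated overnight, then incubated with diluted series of test peptide for 24 h, or 36, 48 and 72 h. CCK8 reagent was added for 1 h at 37 °C and absorbance read at 450 nm. Mean ± SD of three independent experiments.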
(In general: Tetrazolium dyes change colour on reduction, which living cells bring about.)

Data set [3] can be described thus: Plasma stability in rat plasma. In kind it is in vitro ADME, Sprague–Dawley rats. As to conditions: 1300 μg/mL, 0 min, HPLC. Put shortly: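 Heparinised blood was drawn from the femoral artery of Sprague–Dawley rats and centrifuged at 4 °C, 4000 r/min for 10 min to give plasma. Plasma spiked with test peptide was incubated at 37 °C. Aliquots were precipitated in 3 volumes of methanol–acetonitrile (50:50), vortexed and centrifuged, and the supernatant was analysed by C18 RP-HPLC with a 0.1% TFA water/acetonitrile gradient.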

Data set [4] has as its target hexahistidine-tagged recombinant human KRAS^G12C (human) (UniProt P01116). In words: BLI.
Another data set can be described thus: circular dichroism. The conditions noted are these: PBS; pH 7.4; 25 °C; 0.3 mg/mL. In general terms: Circular dichroism is widely used to follow secondary structure.
Data set [5] deals with H358 cells. In words: Cell cycle analysis by flow cytometry. In kind it is cell-based. As to conditions: 24-h treatment, highest concentration of the series, control 16.76%.
Data set [6] relates to H358 cells. The experiment in a line: Annexin V-FITC apoptosis assay by flow cytometry. The format is cell-based. As to conditions: 24 h, control 36.42%.
The subject of another data set is cyclin B1. The experiment in a line: Western blot, cyclin B1 expression in H358 cells. In kind it is cell-based. As to conditions: H358 cells, 0, 5, 10, 20 μmol/L, 24 h. Put shortly: (§1)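 H358 cells treated with test peptide for 24 h were lysed on ice for 1 h in buffer with phosphatase inhibitor cocktail and PMSF. Proteins were separated by SDS-PAGE and transferred to PVDF. Membranes were incubated with primary antibody at 4 °C overnight, then HRP goat anti-rabbit IgG for 100 min, and imaged by chemiluminescence. GAPDH was probed alongside.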

The subject of data set [7] is cyclin-dependent kinase 1 (CDK1). The experiment in a line: Western blot, CDK1 expression in H358 cells. In kind it is cell-based. The conditions noted are these: H358 cells, 0, 5, 10, 20 μmol/L, 24 h. Put shortly: as §1
The next data set relates to BAX. The experiment in a line: Western blot, BAX expression in H358 cells. The format is cell-based. The conditions noted are these: H358 cells, 0, 5, 10, 20 μmol/L, 24 h. In a few lines:
as §1

The subject of a further data set is BCL-2. In words: Western blot, BCL-2 expression in H358 cells. The format is cell-based. The conditions noted are these: H358 cells, 0, 5, 10, 20 μmol/L, 24 h. Put shortly:
as §1

The test system of a further data set is caspase 3. In words: Western blot, caspase 3 expression in H358 cells. The format is cell-based. As to conditions: H358 cells, 0, 5, 10, 20 μmol/L, 24 h. In a few lines: as §1
For a further data set, the system named is trypsin. In words: Enzymatic degradation by trypsin. As to conditions: 150 μg/mL peptide, 3 μg/mL trypsin, NH4HCO3 buffer, 37 °C, HPLC, n = 3. In kind it is in vitro ADME. Put shortly:
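Test peptide was digested with trypsin or chymotrypsin (peptide:enzyme weight ratio 50:1) in NH4HCO3 buffer at 37 °C. Samples were taken at 0, 30 min and 1, 2, 6, 12 and 24 h and quenched with 1% (v/v) formic acid. Analysis was by C18 RP-HPLC with a 0.1% TFA water/acetonitrile gradient (20→90% B over 30 min, 1 mL/min).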

pIC50, pKd: −log10 of the molar value. Like-named read-outs stand apart in the source and are kept apart here. Where a SMILES comes first, the peptide text is derived from it. Bridges are numbered along the chain shown (N, C = ends). [ ]: non-standard residue; d: D form. S5 = C=CCCC[C@](C)(N)C(=O)O

Turning to `CC[C@H](C)[C@H](NC(=O)CNC(=O)[C@H](Cc1ccccc1)NC(=O)[C@H](Cc1ccccc1)NC(=O)[C@H](CCCNC(=N)N)NC(=O)[C@H](CCCNC(=N)N)NC(C)=O)C(=O)N[C@@]1(C)CCCC=CCCC[C@@](C)(C(=O)N[C@@H](CC(C)C)C(=O)N[C@@H](CCCCN)C(=O)N[C@H](C(=O)N[C@@H](CCC(=O)O)C(=O)N[C@@H](CCC(=O)O)C(=O)NCC(=O)N[C@@H](CC(N)=O)C(N)=O)[C@@H](C)O)NC(=O)[C@H](CC(N)=O)NC(=O)[C@H]([C@@H](C)O)NC(=O)[C@H](CC(C)C)NC1=O` [Peptide 1, reference compound], in data set [1], the “α-helicity in PBS” value was 16.20%. At KRAS^G12C protein, this compound gave a pKd of 4.23 and a kon of 14800 M⁻¹ s⁻¹. For the same compound, the pIC50 with H358 cells [2] (CCK8, 24-h incubation) is 4.67. In [3], the “plasma stability, characteristic peak in the chromatogram” value is “No characteristic peaks were observed”.

At KRAS^G12C protein, `CC[C@H](C)[C@H](NC(=O)CNC(=O)[C@H](Cc1ccccc1)NC(=O)[C@H](Cc1ccccc1)NC(C)=O)C(=O)N[C@@]1(C)CCCC=CCCC[C@@](C)(C(=O)N[C@@H](CC(C)C)C(=O)N[C@@H](CCCCN)C(=O)N[C@H](C(=O)N[C@@H](CCC(=O)O)C(N)=O)[C@@H](C)O)NC(=O)[C@H](CC(N)=O)NC(=O)[C@H]([C@@H](C)O)NC(=O)[C@H](CC(C)C)NC1=O` [Peptide 2] (Ac-FFGI[S5]LTN[S5]LKTE-NH2; staple 5-9) gave a pKd of 4.66 and a kon of 43600 M⁻¹ s⁻¹.

With `CC[C@H](C)[C@H](NC(C)=O)C(=O)N[C@@]1(C)CCCC=CCCC[C@@](C)(C(=O)N[C@@H](CC(C)C)C(=O)N[C@@H](CCCCN)C(=O)N[C@H](C(N)=O)[C@@H](C)O)NC(=O)[C@H](CC(N)=O)NC(=O)[C@H]([C@@H](C)O)NC(=O)[C@H](CC(C)C)NC1=O` [Peptide 7] (Ac-I[S5]LTN[S5]LKT-NH2; staple 2-6), the “α-helicity in PBS” value in data set [1] was determined as 17.90%. In addition, at KRAS^G12C protein, the pKd is 4.06 and the kon amounted to 64.7 M⁻¹ s⁻¹.

Turning to `CC(=O)N[C@@]1(C)CCCC=CCCC[C@@](C)(C(=O)N[C@@H](CC(C)C)C(=O)N[C@@H](CCCCN)C(=O)N[C@H](C(N)=O)[C@@H](C)O)NC(=O)[C@H](CC(N)=O)NC(=O)[C@H]([C@@H](C)O)NC(=O)[C@H](CC(C)C)NC1=O` [Peptide 8] (Ac-[S5]LTN[S5]LKT-NH2; staple 1-5), at KRAS^G12C protein, the pKd is 4.54 and the kon was 1750 M⁻¹ s⁻¹.

At KRAS^G12C protein, `CC[C@H](C)[C@H](NC(=O)CNC(=O)[C@H](Cc1ccccc1)NC(C)=O)C(=O)N[C@@]1(C)CCCC=CCCC[C@@](C)(C(=O)N[C@@H](CC(C)C)C(N)=O)NC(=O)[C@H](CC(N)=O)NC(=O)[C@H]([C@@H](C)O)NC(=O)[C@H](CC(C)C)NC1=O` [Peptide 9] (Ac-FGI[S5]LTN[S5]L-NH2; staple 4-8) had a pKd of 4.19 and a kon of 1630 M⁻¹ s⁻¹.

Turning to `CC[C@H](C)[C@H](NC(C)=O)C(=O)N[C@@]1(C)CCCC=CCCC[C@@](C)(C(=O)N[C@@H](CC(C)C)C(N)=O)NC(=O)[C@H](CC(N)=O)NC(=O)[C@H]([C@@H](C)O)NC(=O)[C@H](CC(C)C)NC1=O` [Peptide 5] (Ac-I[S5]LTN[S5]L-NH2; staple 2-6), at KRAS^G12C protein, the kon came out at 3.12 M⁻¹ s⁻¹. Moreover, the Kd at KRAS^G12C protein (BLI, dissociation rate constant) is 1.06 s⁻¹.

The compound `CC(=O)N[C@@]1(C)CCCC=CCCC[C@@](C)(C(N)=O)NC(=O)[C@H](CC(N)=O)NC(=O)[C@H]([C@@H](C)O)NC(=O)[C@H](CC(C)C)NC1=O` [Peptide 6] (Ac-[S5]LTN[S5]-NH2; staple 1-5) registered a kon at KRAS^G12C protein of 3.22 M⁻¹ s⁻¹.

With SAH-SOS1A (peptide 1), the koff in [4] came out at 0.862 s⁻¹.

At KRAS^G12C protein, `CC[C@H](C)[C@H](NC(=O)CNC(=O)[C@H](Cc1ccccc1)NC(C)=O)C(=O)N[C@@]1(C)CCCC=CCCC[C@@](C)(C(N)=O)NC(=O)[C@H](CC(N)=O)NC(=O)[C@H]([C@@H](C)O)NC(=O)[C@H](CC(C)C)NC1=O` [Peptide 10] (Ac-FGI[S5]LTN[S5]-NH2; staple 4-8) showed a pKd of 3.88 and a kon of 294 M⁻¹ s⁻¹.

Consider `CC[C@H](C)[C@H](NC(=O)CNC(=O)[C@H](Cc1ccccc1)NC(C)=O)C(=O)N[C@@]1(C)CCCC=CCCC[C@@](C)(C(=O)N[C@@H](CC(C)C)C(=O)N[C@@H](CCCCN)C(=O)N[C@H](C(N)=O)[C@@H](C)O)NC(=O)[C@H](CC(N)=O)NC(=O)[C@H]([C@@H](C)O)NC(=O)[C@H](CC(C)C)NC1=O` [Peptide 3] (Ac-FGI[S5]LTN[S5]LKT-NH2; staple 4-8), for which the helicity in “circular dichroism” came to 18.9%. In addition, the “α-helicity in PBS” value in data set [1] was determined as 18.93%. Also, on KRAS^G12C protein, the kon came out at 4600 M⁻¹ s⁻¹. In addition, the pIC50 with H358 cells [2] (CCK8, 24-h incubation) was 4.80; in the data set with H358 cells [2] (CCK8, 36-h incubation), 5.12; in the data set on H358 cells [2] (CCK8, 48-h incubation) it was 5.24; in the data set on H358 cells [2] (CCK8, 72-h incubation), 5.18. Further, the “percentage of cells in the G2/M” value with H358 cells [5] is given as 49.79%. Besides, the results for the “proportion of apoptotic cells (Q2 + Q3)” value in the data set with H358 cells [6] (2.5 μmol/L), in the data set on H358 cells [6] (10 μmol/L) and in the data set on H358 cells [6] (20 μmol/L) were 56.63%, 61.40% and 70.70%, respectively. Besides, the “cyclin B1 expression” value in the data set with cyclin B1 was “significantly downregulated”. In addition, the CDK1 expression entry in data set [7] was “significantly downregulated”. Moreover, in the data set on BAX, the “pro-apoptotic BAX protein expression” value is “insignificant effect”. In the data set on BCL-2, the “anti-apoptotic BCL-2 protein expression” value is on record as “obviously inhibited”. Also, the “caspase 3 expression” value in the data set with caspase 3 is “increased”. In addition, the “percentage of trypsin hydrolysate (g) of the peptide” value in the data set with trypsin (12 h) is recorded as 78%; in the data set on trypsin (24 h) it was 34%.

On KRAS^G12C protein, `CC[C@H](C)[C@H](NC(=O)CNC(C)=O)C(=O)N[C@@]1(C)CCCC=CCCC[C@@](C)(C(=O)N[C@@H](CC(C)C)C(=O)N[C@@H](CCCCN)C(N)=O)NC(=O)[C@H](CC(N)=O)NC(=O)[C@H]([C@@H](C)O)NC(=O)[C@H](CC(C)C)NC1=O` [Peptide 4] (Ac-GI[S5]LTN[S5]LK-NH2; staple 3-7) gave a pKd of 4.60 and a kon of 97.6 M⁻¹ s⁻¹.
